Experimental findings from ChEMBL document CHEMBL4406794, “N-(7-Cyano-6-(4-fluoro-3-(2-(3-(trifluoromethyl)phenyl)acetamido)phenoxy)benzo[d]thiazol-2-yl)cyclopropanecarboxamide (TAK-632) Analogues as Novel Necroptosis Inhibitors by Targeting Receptor-Interacting Protein Kinase 3 (RIPK3): Synthesis, Structure-Activity Relationships, and in Vivo Efficacy” (J Med Chem, 2019) are described below.

Data set [1] concerns Mus musculus. The data set is described as follows: Protection against TNFalpha/Z-VAD-fmk-induced C57BL/6J mouse model of systemic inflammatory response syndrome assessed as increase in mouse survial at 5 to 50 mg/kg, po administered via gavage 2 hrs prior to Z-VAD-fmk addition for 15 mins followed by TNFalpha stimulation for 1 hr and subsequent Z-VAD-fmk addition meaured up to 50 hrs post TNFalpha stimulation. Type of data set: functional, organism-based. In a few lines: (§1)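 Female C57BL/6 mice, fasted overnight, n=10 per group. Compound given by oral gavage at 5, 25 or 50 mg/kg 2 h before TNF. z-VAD-fmk 180 µg i.p., then 15 min later mTNF-α 400 µg/kg i.v. in endotoxin-free PBS, then a further 70 µg z-VAD-fmk i.p. 1 h later. Body temperature and survival followed, compared with vehicle by one-way ANOVA.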

A short description of data set [2]: Cytotoxicity against human HT-29 cells measured after 12 hrs by CellTiter-Glo Luminescent assay. It is filed as cell-based. In general terms: Cellular ATP, detected with luciferase, serves as a proxy for viable cell number.
For data set [3], the target named is T1, Receptor-interacting serine/threonine-protein kinase 1 (Homo sapiens, UniProt Q13546).
T1 sequence (Q13546 whole entry): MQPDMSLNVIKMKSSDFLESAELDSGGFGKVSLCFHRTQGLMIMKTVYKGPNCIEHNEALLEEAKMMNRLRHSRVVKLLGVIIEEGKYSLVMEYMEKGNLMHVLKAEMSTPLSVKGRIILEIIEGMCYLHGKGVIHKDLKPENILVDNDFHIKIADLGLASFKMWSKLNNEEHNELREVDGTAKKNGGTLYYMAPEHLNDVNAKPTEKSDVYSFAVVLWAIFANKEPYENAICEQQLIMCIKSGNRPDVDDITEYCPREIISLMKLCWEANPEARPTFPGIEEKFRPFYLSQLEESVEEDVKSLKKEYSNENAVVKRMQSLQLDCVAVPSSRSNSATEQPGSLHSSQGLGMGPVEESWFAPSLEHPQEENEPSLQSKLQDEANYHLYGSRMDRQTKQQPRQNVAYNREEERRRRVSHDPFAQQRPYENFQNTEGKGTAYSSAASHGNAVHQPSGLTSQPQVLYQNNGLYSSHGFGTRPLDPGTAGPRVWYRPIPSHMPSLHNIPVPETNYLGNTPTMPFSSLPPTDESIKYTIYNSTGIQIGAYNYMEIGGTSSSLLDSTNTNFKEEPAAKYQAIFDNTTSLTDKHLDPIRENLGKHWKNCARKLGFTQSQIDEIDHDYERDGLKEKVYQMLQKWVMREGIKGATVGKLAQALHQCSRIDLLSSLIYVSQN
As to the kind of experiment: Binding affinity to wild-type human partial length RIPK1 (M1 to K305 residues) expressed in bacterial expression system after 1 hr by quantitative PCR based KINOMEscan assay. In a few lines:
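KINOMEscan competition binding. Bound kinase eluted with 0.5 μM nonbiotinylated ligand for 30 min and quantified by qPCR. Duplicates averaged.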

For data set [4], the system named is Mus musculus. The data set is described as follows: Protection against TNFalpha/Z-VAD-fmk-induced C57BL/6J mouse model of systemic inflammatory response syndrome at 100 mg/kg, po administered via gavage 2 hrs prior to Z-VAD-fmk addition for 15 mins followed by TNFalpha stimulation for 1 hr and subsequent Z-VAD-fmk addition meaured up to 50 hrs post TNFalpha stimulation relative to control. Type of data set: functional.

The subject of data set [5] is Mus musculus. As to the kind of experiment: Protection against TNFalpha/Z-VAD-fmk-induced C57BL/6J mouse model of systemic inflammatory response syndrome at 25 mg/kg, po administered via gavage 2 hrs prior to Z-VAD-fmk addition for 15 mins followed by TNFalpha stimulation for 1 hr and subsequent Z-VAD-fmk addition meaured up to 50 hrs post TNFalpha stimulation relative to control. It is filed as functional. Put shortly:
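Overnight-fasted C57BL/6 female mice, n=10 per group. Test compound was given by oral gavage 2 h before mTNF-α. z-VAD-fmk (180 µg) was injected ip, then 15 min later mTNF-α in endotoxin-free PBS was injected iv (400 µg/kg). A second z-VAD-fmk dose (70 µg) was given ip 1 h after TNF. Body temperature and survival were followed against vehicle. One-way ANOVA was used.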

Data set [6] deals with Mus musculus. As to the kind of experiment: Protection against TNFalpha/Z-VAD-fmk-induced C57BL/6J mouse model of systemic inflammatory response syndrome assessed as increase in body temperature at 5 to 50 mg/kg, po administered via gavage 2 hrs prior to Z-VAD-fmk addition for 15 mins followed by TNFalpha stimulation for 1 hr and subsequent Z-VAD-fmk addition meaured up to 50 hrs post TNFalpha stimulation by electric thermometer. Type of data set: functional, organism-based. In a few lines: as §1

Usually CC50 stands for the concentration giving 50% cytotoxicity. For orientation: Kd means the concentration at which binding is half-saturated.

Calls of active or inactive are those of the source. The rule behind the calls is not given here. Bounds are passed on as bounds.

Take `N#Cc1c(Oc2ccc(F)c(NC(=O)Cc3cccc(C(F)(F)F)c3)c2)ccc2nc(NC(=O)C3CC3)sc12`: the outcome in data set [1] and in data set [6] was Active. The CC50 at 12 h in data set [2] was over 50000 nM. Also, binding in data set [3] was characterised by a dissociation constant (Kd) of 480 nM. The Activity in data set [4] is recorded as 70%; in data set [5] it was 20%.
